Series [1] deals with tubulin. In words: Inhibition of tubulin assembly. In kind it is biochemical. The following applies: read-out: Inhibition of tubulin polymerization IC50; cell-free assay, tubulin purified from calf brain. The essentials:
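Calf-brain tubulin; test compound mixtures held on ice 15 min, then GTP added from a 2.5 mM stock. Samples equilibrated at 0 °C for 8 min in the spectrophotometer, then read at 350 nm every 30 s for 3800 s. Temperature program: 0 °C for 100 s, 38 °C for 120 s, 31 °C until 2600 s, then 0 °C to the end.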

Series [2] concerns SK-OV-3, NCI-H460 and DU-145 human cancer cell lines. In words: SRB cytotoxicity assay, three human cancer cell lines stated together. In kind it is cell-based. The essentials:
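Sulforhodamine B growth-inhibition assay (NCI standard method). Cells were grown in RPMI1640 with 5% fetal bovine serum and 1% gentamicin, then plated and incubated 24 h. Serial dilutions of test compound were added, with 48 h exposure. Cells were fixed with trichloroacetic acid, stained with SRB, and read by optical density. GI50 (concentration halving net protein increase) was calculated from OD data.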

Series [3] concerns tubulin. The following applies: read-out: Inhibition of tubulin polymerization IC50; cell-free assay; ref [61]; cited from earlier work.

Read-outs that look alike come from different tables or passages of the source.

For the compound `COc1cc(C2=CCCCc3c2cc(OC)c(OC)c3O)cc(OC)c1OC` [Compound 43, 1-Hydroxy-2,3-dimethoxy-5-(3′,4′,5′-trimethoxyphenyl)-benzocyclohept-5-ene], the concentration for half-maximal inhibition (IC50) in the series on tubulin [1] was more than 40 µM. Same read-out and setting: as for `COc1ccc(C2=CCCCc3c2ccc(OC)c3OC)cc1OC` [Compound 35, 1,2-Dimethoxy-5-(3,4-dimethoxyphenyl)-benzocyclohept-5-ene], the figure is more than 40 µM. For `COc1ccc2c(c1O)CCCC=C2c1cc(OC)c(OC)c(OC)c1` [Compound 39, 1-Hydroxy-2-methoxy-5-(3′,4′,5′-trimethoxyphenyl)-benzocyclohept-5-ene], in series [2] (Homo sapiens, read-out: GI50 (cytotoxicity)), the GI50 was less than 0.1 nM. For `COc1ccc(/C=C\c2cc(OC)c(OC)c(OC)c2)cc1OP(=O)(O)O` [CA4P, combretastatin A-4P], in the series with tubulin [3], the IC50 was more than 40 µM. For the compound `COc1ccc2c(c1NC(=O)[C@@H](N)CO)CCCC=C2c1cc(OC)c(OC)c(OC)c1.Cl` [Compound 48, 1-(L-ser)amido-5-(3′,4′,5′-trimethoxyphenyl)-2-methoxy-benzocyclohept-5-ene hydrochloride], the “Cytotoxicity (in words)” value in series [2] (three human cancer cell lines) is “inactive in terms of cytotoxicity”. Take `COc1cc2c(c(OC)c1O)CCCC=C2c1cc(OC)c(OC)c(OC)c1` [Compound 38, 1,3-Dimethoxy-2-hydroxy-5-(3′,4′,5′-trimethoxyphenyl)-benzocyclohept-5-ene]: the IC50 in the series on tubulin [1] is more than 40 µM. Take `COc1cc(C2=CCCCc3c2ccc(OC)c3OP(=O)(O)O)cc(OC)c1OC` [Compound 44, Disodium 2-Methoxy-5-(3′,4′,5′-trimethoxyphenyl)-benzocyclohept-5-ene-1-phosphate]: the IC50 in the series on tubulin [1] was more than 40 µM. The same measure, in the same setting: with `COc1cc(C2=CCCCc3ccccc32)cc(OC)c1OC` [Compound 41, 5-(3,4,5-trimethoxyphenyl)-benzocyclohept-5-ene] the figure was more than 40 µM.

As a reminder, the IC50 is the concentration that gives 50% inhibition. Usually GI50 stands for the concentration giving 50% growth inhibition.

The values are drawn from article PMC3968794 (Bioorganic & medicinal chemistry, 2013).
